# UPR XBP1 act – activators of adaptive XBP1 UPR arm, primary screen, cell-based, CHO-XBP1 luciferase reporter, luminescence, uHTS; AID 463104, 2010; IRE1-XBP1 UPR activation; percent of tunicamycin response, DMSO as zero; activation, % at 20 µM; 330,000 tested, 0.33% active;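 active means versus positive control, 20 µM dose yields 30% or more activation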
#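 assay system = CHO-XBP1 luciferase reporter cells | amount = 1000 cells/well | buffer or medium = F12 plus 10% FBS | compound dosing = single point, 20 µM final compound, 1% DMSO | incubation = 16-18 h cell attachment at 37 °C, then 6 h compound exposure | detection = Steady-Glo luminescence read | controls = tunicamycin 10 µg/mL and vehicle-only wells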
# CHOP inh – inhibitors of CHOP promoter induction, primary screen, cell-based, unfolded protein response, luciferase reporter. CHO-K1 CHOP-promoter luciferase, tunicamycin-induced, 15-18 h. inhibition, % at 10 µM. 220,000 tested, 3.8% active. AID 2732, 2010;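 active means compounds that reduced the stress-induced luciferase reporter signal by more than about 70% of percent inhibition, limit read from the data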
# ANO1 block – TMEM16A chloride channel inhibitors, primary screen, cell-based, HTS | Anoctamin-1 (Mus musculus), Q8BHY3 | HEK293 TMEM16A/YFP iodide influx fluorescence, ionomycin | normalized B-score (activity score, 25-100; higher = stronger inhibition) at 10 µM | 310,000 tested, 1.2% active;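 active means ratio plate-corrected score three or more library SD toward inhibition, starting fluorescence score within five deviations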;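 further: score derived from kinetic fluorescence span divided by baseline fluorescence per well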
# Target sequence (Q8BHY3 whole entry, looked up): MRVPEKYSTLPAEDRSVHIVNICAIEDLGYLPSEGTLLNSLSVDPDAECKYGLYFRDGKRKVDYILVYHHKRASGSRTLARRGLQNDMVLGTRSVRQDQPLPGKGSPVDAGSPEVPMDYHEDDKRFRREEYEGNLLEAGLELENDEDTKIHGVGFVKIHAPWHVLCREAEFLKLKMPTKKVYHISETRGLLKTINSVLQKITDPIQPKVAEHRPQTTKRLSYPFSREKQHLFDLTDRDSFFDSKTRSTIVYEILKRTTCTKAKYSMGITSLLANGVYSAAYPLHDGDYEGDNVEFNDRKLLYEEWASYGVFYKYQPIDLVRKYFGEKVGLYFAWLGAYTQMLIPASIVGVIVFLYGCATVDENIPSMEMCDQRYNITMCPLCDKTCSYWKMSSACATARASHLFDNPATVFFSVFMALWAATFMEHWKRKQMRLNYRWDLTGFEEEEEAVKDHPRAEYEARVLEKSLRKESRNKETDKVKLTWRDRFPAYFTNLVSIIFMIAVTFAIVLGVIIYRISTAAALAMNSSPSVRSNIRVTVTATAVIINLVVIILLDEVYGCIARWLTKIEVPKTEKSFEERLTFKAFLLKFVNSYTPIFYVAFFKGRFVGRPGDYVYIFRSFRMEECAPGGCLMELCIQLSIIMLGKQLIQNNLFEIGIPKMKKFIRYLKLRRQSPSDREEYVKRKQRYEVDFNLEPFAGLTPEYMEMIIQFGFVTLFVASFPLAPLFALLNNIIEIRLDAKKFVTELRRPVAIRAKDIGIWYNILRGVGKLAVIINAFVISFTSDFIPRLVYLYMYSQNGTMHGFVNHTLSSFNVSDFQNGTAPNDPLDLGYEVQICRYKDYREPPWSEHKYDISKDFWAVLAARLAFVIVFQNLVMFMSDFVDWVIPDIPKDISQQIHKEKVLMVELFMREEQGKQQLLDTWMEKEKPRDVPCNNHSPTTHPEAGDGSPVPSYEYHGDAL
# Lipid droplet – inhibitors of hepatocyte lipid droplet formation, primary screen, imaging, high-throughput imaging, BODIPY stain; AML12 mouse hepatocytes, oleate lipid droplets; inhibition, % at 6.5 µM; 240,000 tested, 0.4% active;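 active means lipid droplet intensity inhibited by at least 50%, with more than 500 cells counted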
#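 Test system: AML12 hepatocytes (mouse); reagent: oleate loading, 100 µM; dosing: one dose, 6.5 µM compound; incubation: overnight exposure; signal: fluorescence imaging, 20x objective, two fields per well; read-out basis: % inhibition of corrected integrated BODIPY droplet signal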
# ANO1 activ – TMEM16A chloride channel activators or potentiators, primary screen, cell-based, HTS; Anoctamin-1 (Mus musculus), Q8BHY3; HEK293 TMEM16A/YFP-H148Q/I152L, iodide quench fluorescence; stronger effect = lower value; B-score at 10 µM; 340,000 tested, 0.3% active;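 active means fluorescence-ratio B-score plate-corrected deviation score at least 3 library SD below zero, with starting fluorescence score within 5 deviations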;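 further: channel opened by trigger with iodide after compound preincubation; score built on the fluorescence ratio of max minus min over baseline; more negative score means more quench and so TMEM16A activation or potentiation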
# CHOP UPR activ – activators of apoptotic CHOP UPR arm, primary screen, cell-based, CHO-CHOP luciferase reporter, luminescence, uHTS; AID 449763, 2010; UPR activation; percent of tunicamycin response over DMSO baseline; activation, % at 10 µM; 330,000 tested, 0.34% active;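 active means at 10 µM dose, activation of 40% or more, normalized to positive control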
#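 measured by = luciferase luminescence | assay system = CHO-CHOP cells, stable luciferase reporter of PERK-eIF2a-CHOP signalling | amount = 500 reporter cells seeded per well | timing = 6 h compound exposure at 37 °C after overnight seeding | controls = positive tunicamycin 10 µg/mL, negative DMSO alone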
# Hits are given with their value; - = inactive; . = not tested or not shown. An excerpt weighted towards active compounds, which were near 4.2% of everything screened.
SMILES,UPR XBP1 act,CHOP inh,ANO1 block,Lipid droplet,ANO1 activ,CHOP UPR activ
CCCCCCCCCCCCC/C=C/[C@@H](O)[C@@H](N)CO,-,.,-,.,-,-
O=[N+]([O-])CC(c1ccccc1)c1c[nH]c2ccccc12 (centres undefined),-,.,-,.,-,-
N#Cc1ccccc1S(=O)(=O)N1CCN(C(=O)CCC2CCCC2)CC1,-,.,.,.,-23,-
Cc1cc(OCC(=O)N[C@@H](Cc2ccccc2)c2nc3ccccc3[nH]2)ccc1Cl,-,72,-,-,-,-
Cc1cccc(Cn2ncc(Cl)c(Cl)c2=O)c1,-,-,-,.,-,-
COc1ccc(NC(=O)CCCNC(=O)c2ccc(Cl)cc2)cc1OC,-,.,-,-,-,-
CC(C)CC(=O)NC(=S)NCCc1ccccc1,-,-,-,.,-,-
O=C(Nc1cccc(C(F)(F)F)c1)NC1CCCCC1,-,87,-,-,-,-
Cc1ccc(NC(=O)C2CCCC2)cc1Cl,-,.,-,.,-,-
O=C(COc1ccccc1)N=C1SC2CS(=O)(=O)CC2N1Cc1ccccc1 (centres undefined),-,.,-,-,-,-
C[C@H](CO)N1C[C@H](C)[C@@H](CN(C)Cc2ccc(C(=O)O)cc2)Oc2c(NS(=O)(=O)c3cn(C)cn3)cccc2C1=O,-,.,.,.,-,-
COc1cc(/C=N/N=C/c2cc(OC)c(O)c(OC)c2)cc(OC)c1O,-,-,-,-,-,-
Cc1cnc(NC(=O)c2sc3ccccc3c2Cl)s1,-,-,-,-,-,-
Clc1ccc(COc2cccc(CNCc3ccncc3)c2)cc1,-,-,100,.,-,-
Cc1cc(C)n(CCc2nc(-c3ccc(C(C)(C)C)cc3)cs2)n1,-,-,25,-,-,-
N#Cc1cccc(NC(=O)COc2ccc(-n3ccnc3)cc2)c1,-,-,25,.,-,-
O=C(CCN1C(=O)/C(=C/c2cccc(Br)c2)SC1=S)Nc1cccnc1,-,86.6,-,-,-,-
CC(C)(C)CC(=O)NC(=S)NCCc1ccccc1,-,70.2,-,.,-,-
CC(C)(C)c1ccc(C(=O)NCC(=O)N/N=C/c2ccccc2OCC(=O)O)cc1,-,-,-,-,-,-
COc1ccc(C=NNC(=S)NC23CC4CC(CC(C4)C2)C3)cc1OC,.,.,.,.,-,.
C=CCn1c(C)cc(C2=NNC(=NCc3ccccc3)SC2)c1C,-,-,-,-,-,-
COC(=O)c1c(C)[nH]c(C)c1-c1cccc([N+](=O)[O-])c1,-,-,-,-,-7.71,-
O=C1CC(c2ccc3c(c2)OCO3)c2cc3c(cc2N1)OCCO3 (centres undefined),-,-,-,-,-5.1,-
COC(=O)CC(NC(=O)Nc1ccccc1F)c1ccc2c(c1)OCO2 (centres undefined),-,.,-,-,-,-
C=CCN(c1cccc(C(F)(F)F)c1)S(=O)(=O)c1cccc(C(=O)OCC(=O)Nc2ccccc2)c1,-,-,-,-,-,-
SMILES,UPR XBP1 act,CHOP inh,ANO1 block,Lipid droplet,ANO1 activ,CHOP UPR activ
Oc1ccc2ccccc2c1N=Nc1ccc(F)cc1,-,-,-,-,-,-
COc1ccc(C(=O)NC(=S)Nc2ccc(N3CCCC3)cc2)cc1,-,-,-,-,-,-
Cc1nc(Nc2ccc(Cl)cc2)c2nnn(Cc3ccccc3)c2n1,-,95.8,-,-,-,-
CC(Cn1cncn1)C(=O)N1CCN(S(=O)(=O)c2ccc(Cl)cc2)CC1 (centres undefined),-,.,-,-,-,-
CC(C)C(NC(=O)COc1ccc2ccccc2c1)C(=O)N/N=C/C=C/c1ccccc1 (centres undefined),-,86,-,-,-,-
CCc1cc2c3c(c1)/C(=C1/SC(N)=NC1=O)C(=O)N3C(C)(C)C=C2C,-,-,100,-,-,-
COc1cc(C2CC(=O)c3c([nH]c(C(=O)OCCOC(C)C)c3C)C2)cc(OC)c1OC (centres undefined),-,.,100,-,-,-
Cc1nc(-c2cccnc2)sc1C(=O)Nc1ccc(Cl)cc1,-,81.0,-,.,-,-
NC(=O)CC(NC(=O)c1ccc(Br)cc1)c1ccc(NCc2ccc(F)cc2)c([N+](=O)[O-])c1 (centres undefined),-,-,-,-,-,-
CC(C)(C)C(=O)Nc1sc2c(c1-c1nc3ccccc3[nH]1)CCCC2,-,83,-,-,-,-
CC1(C2CC2)NC(=O)N(CC(=O)N2CCN(c3ccccc3Cl)CC2)C1=O (centres undefined),-,.,.,.,-,-
N#CC1=C(S)N(c2ccccc2)C2(CCCCC2)NC1=O,-,-,-,-,-5,-
O=C(COC(=O)c1ccc2c(c1)C(=O)N(c1cccc3ncccc13)C2=O)c1ccc(Cl)cc1,-,87,-,-,-,-
CC(C)C(NC(=O)C(Cc1ccccc1)NC(=O)OCc1ccccc1)C(=O)O (centres undefined),-,-,-,-,-,-
Cc1c(N=Cc2cccnc2)c(=O)n(-c2ccccc2)n1C,-,-,-,-,-,-
COC(=O)Cc1coc2cc(OC)ccc12,-,.,.,.,-,-
Cc1ccc(OCCSCc2nnc(NC(=O)Nc3cccc(Cl)c3)s2)cc1,-,82.8,-,-,-,-
CC1CN(CC(=O)Nc2ccccc2Sc2ccccc2)CC(C)O1 (centres undefined),-,-,-,-,-,-
CC(C)CCNC(=O)C1C2C=CC3(CN(Cc4ccccc4Cl)C(=O)C13)O2 (centres undefined),-,92,-,-,-,-
C=CCn1c(COc2cccc3cccnc23)nnc1SCC(=O)O,-,-,-,-,-10.2,-
Cc1cc(C(=O)N/N=C/c2cc(N=Nc3ccccc3)ccc2O)n[nH]1,.,89,-,-,-,.
O=C(CSc1nnc(NC(=O)c2ccccc2Cl)s1)Nc1ccc2c(c1)oc1ccccc12,-,70.5,-,-,.,-
Cc1ccc(S(=O)(=O)NCCC(=O)Nc2ccc(Cl)c(Cl)c2)cc1C,-,-,-,-,-,-
